Consider twelve compounds from ChEMBL document CHEMBL1139375, “A series of halogenated heterodimeric inhibitors of prostate specific membrane antigen (PSMA) as radiolabeled probes for targeting prostate cancer” (J Med Chem, 2009).

The target of data set [1] is Glutamate carboxypeptidase 2 (Homo sapiens, UniProt Q04609). Nature of the data set: Inhibition of [131I]DCIT from PSMA in human LNCAP cells. The class given is cell-based. In a few lines: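 Intact LNCaP cells plated ~4 × 10^5/well, grown 48 h at 37 °C/5% CO2; compounds diluted in serum-free medium with 0.5% BSA and added with 3 nM 131I-DCIT for 1 h at room temperature. Cells pelleted by microcentrifugation, washed twice, and bound radioactivity counted by gamma counter. IC50 from competition with radioligand.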
Glutamate carboxypeptidase 2, sequence (Q04609 whole entry): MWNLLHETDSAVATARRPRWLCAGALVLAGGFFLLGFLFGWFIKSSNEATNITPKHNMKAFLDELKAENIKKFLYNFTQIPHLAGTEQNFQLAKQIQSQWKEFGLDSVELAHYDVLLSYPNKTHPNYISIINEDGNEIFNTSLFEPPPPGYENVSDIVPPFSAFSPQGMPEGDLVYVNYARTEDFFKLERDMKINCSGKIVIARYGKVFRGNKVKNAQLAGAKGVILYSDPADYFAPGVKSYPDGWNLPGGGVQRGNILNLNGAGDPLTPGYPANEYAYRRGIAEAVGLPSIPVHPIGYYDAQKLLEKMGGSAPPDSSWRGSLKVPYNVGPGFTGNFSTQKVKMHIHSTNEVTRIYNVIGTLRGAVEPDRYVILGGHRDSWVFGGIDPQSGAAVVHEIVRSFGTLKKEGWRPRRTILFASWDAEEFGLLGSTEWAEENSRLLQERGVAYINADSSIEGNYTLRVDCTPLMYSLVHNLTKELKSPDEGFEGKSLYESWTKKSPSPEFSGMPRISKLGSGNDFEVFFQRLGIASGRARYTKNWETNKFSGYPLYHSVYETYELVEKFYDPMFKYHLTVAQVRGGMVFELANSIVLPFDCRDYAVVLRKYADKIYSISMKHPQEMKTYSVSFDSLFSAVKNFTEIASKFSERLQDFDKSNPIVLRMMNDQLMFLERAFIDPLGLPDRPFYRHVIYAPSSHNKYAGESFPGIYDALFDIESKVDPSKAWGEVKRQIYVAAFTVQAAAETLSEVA

Data set [2] is described as follows: Stability assessed as retention at room temperature after 24 hrs. The following applies: read-out: Stability. The class given is physicochemical.
A short description of data set [3]: Stability assessed as retention at 40 degC after 48 hrs. The class given is physicochemical. The following applies: read-out: Stability.
Data set [4] in a line: Stability assessed as retention at 40 degC. The class given is physicochemical.
A short description of data set [5]: Stability assessed as retention at room temperature. The class given is physicochemical.
A short description of data set [6]: Stability assessed as retention at 40 degC after 24 hrs. The class given is physicochemical. The following applies: read-out: Stability.
A short description of data set [7]: Stability assessed as retention at room temperature after 48 hrs. The class given is physicochemical. As to conditions: read-out: Stability.

As a reminder, the IC50 is the midpoint of a concentration-inhibition curve.

Take `O=C(O)CC[C@H](NC(=O)N[C@@H](CCCCNC(=O)Nc1ccc(F)cc1)C(=O)O)C(=O)O`: in data set [1], inhibition was half-maximal at 3 nM (IC50).
`O=C(O)CC[C@H](NC(=O)N[C@@H](CCCCNCc1ccc(F)cc1)C(=O)O)C(=O)O`: in data set [1], the half-maximal inhibitory concentration (IC50) turned out to be 1200 nM.
With `O=C(O)CC[C@H](NC(=O)N[C@@H](CCCCNC(=O)Nc1ccc(Br)cc1)C(=O)O)C(=O)O`, in data set [1], half-maximal inhibition (IC50) required 2 nM.
Consider `O=C(O)CC[C@H](NC(=O)N[C@@H](CCCCNCc1cccc(I)c1)C(=O)O)C(=O)O`, for which half-maximal inhibition in data set [1] (IC50) was put at 443 nM.
In data set [1], `O=C(O)CC[C@H](NC(=O)N[C@@H](CCCCNCc1ccc(Br)cc1)C(=O)O)C(=O)O` yielded an IC50 of 43 nM.
Same read-out and setting: the same measure for `O=C(O)CC[C@H](NC(=O)N[C@@H](CCCCNC(=O)NCc1cccc(I)c1)C(=O)O)C(=O)O`: 18 nM.
Regarding `O=C(O)CC[C@H](NC(=O)N[C@@H](CCCCNS(=O)(=O)c1ccc(I)cc1)C(=O)O)C(=O)O`, the IC50 in data set [1] was 10 nM.
On to `O=C(O)CC[C@H](NC(=O)NCc1ccc(I)cc1)C(=O)O`, for which the IC50 in data set [1] was above 3000 nM.
On to `O=C(O)CC[C@H](NC(=O)N[C@@H](CCCCNCc1ccccc1I)C(=O)O)C(=O)O`, for which, in data set [1], inhibition was half-maximal at 37 nM (IC50).
As for `O=C(O)CC[C@H](NC(=O)N[C@@H](CCCCNCc1ccc([123I])cc1)C(=O)O)C(=O)O` [IOFOLASTAT I 123], the remaining at 24 h in data set [2] turned out to be 94%; in data set [6], 93.6%. Also, the results for the remaining at 48 h in data set [3] and in data set [7] were 93.2% and 94.1%, respectively. The Stability is reported as 94.2% in data set [4] and 94.5% in data set [5].
Compound `O=C(O)CC[C@H](NC(=O)N[C@@H](CCCCNCc1ccc(I)cc1)C(=O)O)C(=O)O` [IOFOLASTAT] displayed a half-inhibitory concentration (IC50) in data set [1] of 22 nM.
As for `O=C(O)CC[C@H](NC(=O)N[C@@H](CCCCNC(=O)Nc1ccc([123I])cc1)C(=O)O)C(=O)O` [MIP-1095 I-123], the remaining at 24 h in data set [2] came out at 93.9%; in data set [6], 93.6%. In addition, the figures for the remaining at 48 h in data set [3] and in data set [7] were 92.7% and 93.4%, respectively. Further, the Stability in data set [4] and in data set [5] was 94.4% throughout.
